What is called Kd is the concentration at which binding is half-saturated. Low values mean tighter binding, high ones weaker binding. One may read the EC50 as the concentration giving half of the maximal effect.

SMILES strings stand for the structures. Converted amounts (≈) assume the structure as drawn.

In assay [1] the test system is TMV. Briefly: Anti-TMV curative activity in vivo, half-leaf method. Further details: species or system tobacco mosaic virus. Conditions: against TMV in vivo at 500 mg/L (500 μg/mL); average of three replicates ± SD. Put shortly:
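Five-leaf-stage tobacco plants were dusted with emery and rub-inoculated with TMV. After 0.5 h the emery was rinsed off with water and the leaves left to dry. Test compound solution went on the left half-leaf and blank solution on the right. Lesions were counted per half 3–4 days later, and inhibition (%) was calculated from treated versus blank counts. Three repeats; ribavirin positive control.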

The target of assay [2] is T1, TMV-coat protein (TMV-CP) (Tobacco mosaic virus, UniProt P69687).
T1 sequence (P69687 2-159 limits assumed): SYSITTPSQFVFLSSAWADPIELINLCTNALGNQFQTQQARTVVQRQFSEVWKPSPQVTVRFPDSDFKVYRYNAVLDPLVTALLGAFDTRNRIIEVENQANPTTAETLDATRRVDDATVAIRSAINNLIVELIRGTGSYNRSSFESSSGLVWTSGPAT
Briefly: Microscale thermophoresis. The format is binding. The essentials:
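Test compound binding to TMV coat protein was measured by microscale thermophoresis to give a dissociation constant (Kd). Ningnanmycin and ribavirin served as positive controls. Each test was repeated three times.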

Assay [3] has as its system TMV. Briefly: Anti-TMV inactivation. In kind it is in vivo. Conditions: Tobacco mosaic virus, read-out: EC50 of inactivation effect activity. The essentials: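 TMV was mixed with test compound for 0.5 h. The mixture was rubbed onto the right half-leaf of tobacco plants, and the left half received the same virus dose alone. Lesions were counted 3–4 days later. Inhibition (%) was calculated from lesion numbers versus the blank-control half. Three repeats; ribavirin positive control.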

The compound `NC(=O)c1ncn([C@@H]2O[C@H](CO)[C@@H](O)[C@H]2O)n1` [ribavirin] returned a curative effect activity in the assay with TMV [1] of 49.3 ± 7.5%. The Kd in assay [2] came to 223 ± 66.2 µM. In addition, in the assay with TMV [3], the EC50 worked out at 138 ± 4.2 µg/mL (≈ 566 µM).

The values above are taken from paper PMC7424737 (ACS Omega, 2020).
